The values that follow come from ChEMBL document CHEMBL3769382, “Structure-Based Discovery of Novel and Selective 5-Hydroxytryptamine 2B Receptor Antagonists for the Treatment of Irritable Bowel Syndrome” (J Med Chem, 2016).

Usually inhibition stands for the relative decrease from the control value, in per cent. The Ki is the equilibrium dissociation constant of an inhibitor or competing ligand from its target. Lower therefore signals a stronger hold on the target. A word on the inhibition in vivo: it is the drop in the measured response relative to a control, in per cent. The IC50 is the midpoint of a concentration-inhibition curve. Read a low IC50 as greater potency in that assay.

Data set [1] deals with T1, 5-hydroxytryptamine receptor 2B (Homo sapiens, UniProt P41595). As to the kind of experiment: Antagonist activity at 5-HT2B receptor (unknown origin) expressed in CHO-K1 cells assessed as calcium flux at 1 uM after 60 mins by FLIPR assay. The format is functional, cell-based. In a few lines: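 CHO-K1 cells stably expressing 5-HT2B receptor, antagonist mode, calcium flux read-out. Compounds screened at 10 μM and 1 μM; dose-response curves run for compounds active in the screen to give IC50.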
In general terms: A change in cytosolic calcium serves as a functional read-out for many receptors and channels.

The target of data set [2] is 5-hydroxytryptamine receptor 1D (Homo sapiens, UniProt P28221). Briefly: Displacement of [3H][…] from 5-HT1D receptor (unknown origin) after 1.5 hrs by microbeta scintillation counting method. Background: Loss of bound radioactivity is the signal in a displacement assay; it reports binding, not function.
Data set [3] addresses T1, 5-hydroxytryptamine receptor 2B. As to the kind of experiment: Displacement of [3H]LSD from 5-HT2B receptor (unknown origin) after 1.5 hrs by microbeta scintillation counting method.
The target in data set [4] is 5-hydroxytryptamine receptor 1E (Homo sapiens, UniProt P28566). Briefly: Displacement of [3H]-5-HT from 5-HT1E receptor (unknown origin) after 1.5 hrs by microbeta scintillation counting method.
Data set [5] deals with 5-hydroxytryptamine receptor 2A (Homo sapiens, UniProt P28223). Briefly: Displacement of [3H]Ketanserin from 5-HT2A receptor (unknown origin) after 1.5 hrs by microbeta scintillation counting method.
Data set [6] addresses 5-hydroxytryptamine receptor 5A (Homo sapiens, UniProt P47898). Briefly: Displacement of [3H]LSD from 5-HT5A receptor (unknown origin) after 1.5 hrs by microbeta scintillation counting method.
The target of data set [7] is 5-hydroxytryptamine receptor 1B (Homo sapiens, UniProt P28222). Briefly: Displacement of [3H][…] from 5-HT1B receptor (unknown origin) after 1.5 hrs by microbeta scintillation counting method.
The target in data set [8] is 5-hydroxytryptamine receptor 7 (Homo sapiens, UniProt P34969). Briefly: Displacement of [3H]LSD from 5-HT7A receptor (unknown origin) after 1.5 hrs by microbeta scintillation counting method.
The target of data set [9] is T2, 5-hydroxytryptamine receptor 2C (Homo sapiens, UniProt P28335).
T2 sequence (P28335 whole entry): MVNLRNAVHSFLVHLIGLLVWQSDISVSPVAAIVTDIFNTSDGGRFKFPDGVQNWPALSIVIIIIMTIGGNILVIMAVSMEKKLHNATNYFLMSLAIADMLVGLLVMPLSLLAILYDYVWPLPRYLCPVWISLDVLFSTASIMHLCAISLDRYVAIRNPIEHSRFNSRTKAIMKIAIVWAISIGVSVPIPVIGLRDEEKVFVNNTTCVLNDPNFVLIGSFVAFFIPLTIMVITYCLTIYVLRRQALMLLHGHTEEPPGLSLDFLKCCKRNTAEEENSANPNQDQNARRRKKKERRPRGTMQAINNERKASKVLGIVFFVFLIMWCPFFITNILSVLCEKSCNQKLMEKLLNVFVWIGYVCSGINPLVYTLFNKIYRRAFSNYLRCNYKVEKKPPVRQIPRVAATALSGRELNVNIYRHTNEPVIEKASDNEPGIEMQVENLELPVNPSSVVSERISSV
As to the kind of experiment: Displacement of [3H]LSD from 5-HT2C receptor (unknown origin) after 1.5 hrs by microbeta scintillation counting method.

The target of data set [10] is T3, 5-hydroxytryptamine receptor 3A (Homo sapiens, UniProt P46098).
T3 sequence (P46098 whole entry): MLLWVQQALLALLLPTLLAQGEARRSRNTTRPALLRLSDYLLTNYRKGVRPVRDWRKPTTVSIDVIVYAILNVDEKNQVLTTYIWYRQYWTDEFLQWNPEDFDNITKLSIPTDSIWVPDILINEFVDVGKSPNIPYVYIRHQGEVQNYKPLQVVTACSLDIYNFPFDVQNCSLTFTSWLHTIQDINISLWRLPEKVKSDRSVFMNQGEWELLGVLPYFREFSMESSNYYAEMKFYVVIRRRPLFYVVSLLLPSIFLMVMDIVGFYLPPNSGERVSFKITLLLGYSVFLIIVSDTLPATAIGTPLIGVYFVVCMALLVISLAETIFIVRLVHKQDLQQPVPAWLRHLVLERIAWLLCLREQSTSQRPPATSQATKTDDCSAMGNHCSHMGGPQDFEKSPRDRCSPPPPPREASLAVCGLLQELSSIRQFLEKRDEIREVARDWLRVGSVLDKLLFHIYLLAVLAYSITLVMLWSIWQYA
Briefly: Displacement of [3H]LY278584 from 5-HT3 receptor (unknown origin) after 1.5 hrs by microbeta scintillation counting method.

Data set [11] deals with T4, 5-hydroxytryptamine receptor 1A (Homo sapiens, UniProt P08908).
T4 sequence (P08908 whole entry): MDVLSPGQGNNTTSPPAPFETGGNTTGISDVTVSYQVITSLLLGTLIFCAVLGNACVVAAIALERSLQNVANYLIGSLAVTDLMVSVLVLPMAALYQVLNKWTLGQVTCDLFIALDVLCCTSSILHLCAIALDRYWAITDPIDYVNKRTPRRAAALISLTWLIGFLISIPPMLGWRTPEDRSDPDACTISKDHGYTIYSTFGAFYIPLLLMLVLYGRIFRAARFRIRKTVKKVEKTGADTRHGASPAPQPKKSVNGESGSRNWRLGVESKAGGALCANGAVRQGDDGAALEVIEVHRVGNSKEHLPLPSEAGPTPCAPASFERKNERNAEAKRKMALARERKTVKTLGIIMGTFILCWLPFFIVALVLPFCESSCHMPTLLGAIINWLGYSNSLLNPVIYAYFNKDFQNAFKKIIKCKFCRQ
Briefly: Displacement of [3H]8-OH-DPAT from 5-HT1A receptor (unknown origin) after 1.5 hrs by microbeta scintillation counting method.

The target of data set [12] is 5-hydroxytryptamine receptor 6 (Homo sapiens, UniProt P50406). As to the kind of experiment: Displacement of [3H]LSD from 5-HT6 receptor (unknown origin) after 1.5 hrs by microbeta scintillation counting method.
The test system of data set [13] is Rattus norvegicus. Briefly: Acute toxicity in Sprague-Dawley rat at 500 mg/kg, po. In kind it is organism-based. The following applies: in vivo.
In data set [14] the test system is Rattus norvegicus. Briefly: Inhibition of visceral hypersensitivity in Sprague-Dawley rat model of IBS assessed as […] by measuring lifting of pelvic structure and arching of body at 30 mg/kg, po by colorectal distention test. The format is functional. In a few lines: (§1)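 Rat IBS model induced by TNBS injection, then chronic unpredictable mild stress; colon histology checked by HE staining. Compound given orally at 30 mg/kg. Visceral sensitivity scored by abdominal withdrawal reflex, with pain thresholds in mmHg at scores 3 and 4. Compared with control rats; % inhibition derived from thresholds.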

Data set [15] has as its system Rattus norvegicus. Briefly: Inhibition of visceral hypersensitivity in Sprague-Dawley rat model of IBS assessed as […] by measuring abdominal contraction at 30 mg/kg, po by colorectal distention test. In kind it is functional. Particulars: Abdomen. In a few lines:
as §1

The target in data set [16] is Voltage-gated inwardly rectifying potassium channel KCNH2 (Homo sapiens, UniProt Q12809). Briefly: Inhibition of human ERG channel by patch clamp assay.
Sequence of Voltage-gated inwardly rectifying potassium channel KCNH2 (Q12809 whole entry): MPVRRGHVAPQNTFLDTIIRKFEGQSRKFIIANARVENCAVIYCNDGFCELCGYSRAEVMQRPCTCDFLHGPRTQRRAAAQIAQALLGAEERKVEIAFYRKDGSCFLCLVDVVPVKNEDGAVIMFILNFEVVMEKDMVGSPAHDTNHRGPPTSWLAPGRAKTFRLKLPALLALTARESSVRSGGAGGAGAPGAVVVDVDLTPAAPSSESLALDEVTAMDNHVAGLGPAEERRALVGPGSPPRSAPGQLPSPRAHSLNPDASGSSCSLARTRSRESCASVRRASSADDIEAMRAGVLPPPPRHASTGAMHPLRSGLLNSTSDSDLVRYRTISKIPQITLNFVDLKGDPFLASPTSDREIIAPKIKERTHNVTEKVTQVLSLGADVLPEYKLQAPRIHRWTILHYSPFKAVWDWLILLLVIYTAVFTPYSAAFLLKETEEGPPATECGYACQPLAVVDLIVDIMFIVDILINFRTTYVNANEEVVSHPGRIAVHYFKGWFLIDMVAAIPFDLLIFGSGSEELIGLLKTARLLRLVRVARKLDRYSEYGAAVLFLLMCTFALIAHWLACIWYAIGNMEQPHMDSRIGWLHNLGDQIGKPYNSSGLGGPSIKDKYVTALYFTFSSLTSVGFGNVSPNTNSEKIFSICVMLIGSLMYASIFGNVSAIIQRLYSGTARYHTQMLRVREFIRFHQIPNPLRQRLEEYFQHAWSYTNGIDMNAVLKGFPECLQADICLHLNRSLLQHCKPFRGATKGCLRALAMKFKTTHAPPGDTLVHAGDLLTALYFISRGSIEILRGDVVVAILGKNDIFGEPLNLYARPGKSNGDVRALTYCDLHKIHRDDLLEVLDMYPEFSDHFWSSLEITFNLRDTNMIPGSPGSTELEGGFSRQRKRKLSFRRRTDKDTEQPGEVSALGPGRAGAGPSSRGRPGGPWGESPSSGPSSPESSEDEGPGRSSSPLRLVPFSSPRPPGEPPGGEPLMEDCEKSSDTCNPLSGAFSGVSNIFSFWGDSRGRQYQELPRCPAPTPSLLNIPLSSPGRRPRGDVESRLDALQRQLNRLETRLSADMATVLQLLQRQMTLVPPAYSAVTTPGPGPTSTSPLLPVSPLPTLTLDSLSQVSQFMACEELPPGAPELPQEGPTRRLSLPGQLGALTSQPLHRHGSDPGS

T1 sequence (P41595 whole entry): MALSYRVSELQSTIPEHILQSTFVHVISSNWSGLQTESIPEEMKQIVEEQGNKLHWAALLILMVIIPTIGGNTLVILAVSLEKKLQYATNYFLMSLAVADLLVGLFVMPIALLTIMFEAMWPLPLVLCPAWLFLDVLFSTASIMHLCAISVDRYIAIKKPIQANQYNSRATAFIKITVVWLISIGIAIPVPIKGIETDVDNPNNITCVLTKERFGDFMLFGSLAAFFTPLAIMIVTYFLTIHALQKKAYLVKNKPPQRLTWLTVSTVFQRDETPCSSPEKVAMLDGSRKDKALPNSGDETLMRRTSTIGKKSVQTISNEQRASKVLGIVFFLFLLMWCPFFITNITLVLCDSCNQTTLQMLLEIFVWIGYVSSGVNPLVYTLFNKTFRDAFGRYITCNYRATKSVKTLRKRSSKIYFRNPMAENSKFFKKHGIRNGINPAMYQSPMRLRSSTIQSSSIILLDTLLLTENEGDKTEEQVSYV
Sequence of 5-hydroxytryptamine receptor 2A (P28223 whole entry): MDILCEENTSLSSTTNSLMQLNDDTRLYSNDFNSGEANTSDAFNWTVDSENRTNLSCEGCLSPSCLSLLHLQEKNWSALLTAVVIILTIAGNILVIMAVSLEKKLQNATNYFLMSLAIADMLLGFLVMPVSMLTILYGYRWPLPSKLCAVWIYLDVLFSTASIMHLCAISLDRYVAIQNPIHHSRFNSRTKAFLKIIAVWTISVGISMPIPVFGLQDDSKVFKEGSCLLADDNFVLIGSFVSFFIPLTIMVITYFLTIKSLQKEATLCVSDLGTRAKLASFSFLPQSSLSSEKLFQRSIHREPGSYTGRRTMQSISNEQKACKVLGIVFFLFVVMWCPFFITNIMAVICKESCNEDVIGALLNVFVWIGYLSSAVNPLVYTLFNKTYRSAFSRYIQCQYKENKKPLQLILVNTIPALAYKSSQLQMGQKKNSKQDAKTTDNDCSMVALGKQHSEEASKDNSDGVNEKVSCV
Sequence of 5-hydroxytryptamine receptor 5A (P47898 whole entry): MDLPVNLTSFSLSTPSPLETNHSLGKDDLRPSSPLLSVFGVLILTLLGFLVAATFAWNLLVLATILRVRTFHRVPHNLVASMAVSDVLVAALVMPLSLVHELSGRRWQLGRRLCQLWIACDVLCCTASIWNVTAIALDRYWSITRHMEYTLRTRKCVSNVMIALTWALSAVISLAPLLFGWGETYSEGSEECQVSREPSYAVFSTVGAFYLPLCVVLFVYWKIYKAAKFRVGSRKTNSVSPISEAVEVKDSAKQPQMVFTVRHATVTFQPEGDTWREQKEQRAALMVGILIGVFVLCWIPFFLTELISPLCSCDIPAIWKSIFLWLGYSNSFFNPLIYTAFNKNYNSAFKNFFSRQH
Sequence of 5-hydroxytryptamine receptor 1D (P28221 whole entry): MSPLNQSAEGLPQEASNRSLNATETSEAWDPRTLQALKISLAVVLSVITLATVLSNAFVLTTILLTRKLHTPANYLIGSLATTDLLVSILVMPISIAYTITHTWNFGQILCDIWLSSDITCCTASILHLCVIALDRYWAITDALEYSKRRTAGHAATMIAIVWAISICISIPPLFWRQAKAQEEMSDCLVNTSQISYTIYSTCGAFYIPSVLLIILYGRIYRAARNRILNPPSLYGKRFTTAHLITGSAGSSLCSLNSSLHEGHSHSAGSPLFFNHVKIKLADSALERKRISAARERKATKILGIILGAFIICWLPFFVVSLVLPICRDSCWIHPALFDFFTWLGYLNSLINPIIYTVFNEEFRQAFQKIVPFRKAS
Sequence of 5-hydroxytryptamine receptor 7 (P34969 whole entry): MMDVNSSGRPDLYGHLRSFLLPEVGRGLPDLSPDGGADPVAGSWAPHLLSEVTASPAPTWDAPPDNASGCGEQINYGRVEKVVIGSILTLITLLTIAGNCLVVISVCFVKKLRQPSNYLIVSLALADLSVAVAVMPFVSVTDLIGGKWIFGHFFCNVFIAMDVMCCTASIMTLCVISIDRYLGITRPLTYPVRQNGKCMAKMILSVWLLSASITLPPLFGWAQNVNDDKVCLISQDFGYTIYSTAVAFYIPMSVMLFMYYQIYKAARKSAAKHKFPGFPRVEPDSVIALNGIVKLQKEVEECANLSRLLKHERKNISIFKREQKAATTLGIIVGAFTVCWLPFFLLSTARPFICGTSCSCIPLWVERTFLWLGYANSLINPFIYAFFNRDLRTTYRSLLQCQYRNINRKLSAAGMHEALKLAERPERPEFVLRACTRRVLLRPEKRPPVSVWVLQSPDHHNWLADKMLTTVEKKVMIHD
Sequence of 5-hydroxytryptamine receptor 6 (P50406 whole entry): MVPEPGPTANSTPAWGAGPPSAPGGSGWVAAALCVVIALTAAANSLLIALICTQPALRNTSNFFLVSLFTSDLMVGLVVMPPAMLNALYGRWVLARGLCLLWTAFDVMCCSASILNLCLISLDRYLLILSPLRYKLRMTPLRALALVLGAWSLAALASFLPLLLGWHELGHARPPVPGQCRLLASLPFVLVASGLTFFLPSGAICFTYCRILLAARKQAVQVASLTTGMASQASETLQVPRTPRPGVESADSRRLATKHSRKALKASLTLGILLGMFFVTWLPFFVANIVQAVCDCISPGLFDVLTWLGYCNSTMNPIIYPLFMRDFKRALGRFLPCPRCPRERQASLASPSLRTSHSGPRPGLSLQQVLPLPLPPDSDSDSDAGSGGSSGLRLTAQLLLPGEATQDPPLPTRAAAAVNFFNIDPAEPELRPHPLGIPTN
Sequence of 5-hydroxytryptamine receptor 1B (P28222 whole entry): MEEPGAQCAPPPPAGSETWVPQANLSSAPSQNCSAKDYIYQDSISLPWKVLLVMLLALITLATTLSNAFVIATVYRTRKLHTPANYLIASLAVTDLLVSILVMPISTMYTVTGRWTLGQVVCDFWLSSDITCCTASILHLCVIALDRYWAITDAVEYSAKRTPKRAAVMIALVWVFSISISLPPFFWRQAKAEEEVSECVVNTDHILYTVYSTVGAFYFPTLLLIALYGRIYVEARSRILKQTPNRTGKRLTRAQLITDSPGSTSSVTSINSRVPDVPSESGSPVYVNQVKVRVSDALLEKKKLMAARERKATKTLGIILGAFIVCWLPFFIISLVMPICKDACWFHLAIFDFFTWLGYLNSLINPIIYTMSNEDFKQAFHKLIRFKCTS
Sequence of 5-hydroxytryptamine receptor 1E (P28566 whole entry): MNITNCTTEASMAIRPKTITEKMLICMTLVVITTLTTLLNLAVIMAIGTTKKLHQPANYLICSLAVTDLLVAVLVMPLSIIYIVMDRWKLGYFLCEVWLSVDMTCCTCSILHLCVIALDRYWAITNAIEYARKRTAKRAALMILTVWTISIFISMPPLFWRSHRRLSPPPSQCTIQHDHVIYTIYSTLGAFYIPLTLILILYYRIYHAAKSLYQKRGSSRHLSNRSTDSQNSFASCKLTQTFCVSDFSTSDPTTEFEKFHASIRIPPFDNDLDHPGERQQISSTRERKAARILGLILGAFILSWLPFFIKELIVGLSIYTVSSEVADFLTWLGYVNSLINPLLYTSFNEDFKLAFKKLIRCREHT

With `CCCOC(=O)c1cccc(NC2=NC(N)=NC3(CCCCC3)N2)c1`, the inhibition in [1] was found to be 110%.

For the compound `CCOC(=O)c1cccc(NC2=NC(NC)=NC3(CCCCC3)N2)c1`, the inhibition in data set [1] was determined as 108%.

Take `COc1cccc(NC2=NC(N)=NC3(CCCC3)N2)c1`: the inhibition in [1] stood at 63%.

For the compound `CCCC(=O)c1cccc(NC2=NC(N)=NC3(CCCCC3)N2)c1`, the inhibition in data set [1] is 106%.

As for `Cc1ccccc1NC1=NC(N)=NC2(CCCCC2)N1`, the inhibition in data set [1] was determined as 39.9%.

Take `CC1(C)N=C(N)N=C(Nc2cccc(Br)c2)N1`: the Ki in [2] is 2650 nM; in data set [3] it was 20.5 nM; in [4], above 10000 nM; in data set [5], 783 nM; in [6] it was 389 nM; in data set [7], 1530 nM. Moreover, the inhibitory constant (Ki) in data set [8] is 2080 nM; in data set [9], 265 nM; in [10] it was above 10000 nM; in data set [11] it was 660 nM; in [12] it was 696 nM. Besides, the inhibition in data set [1] was 75.9%.

For the compound `CCOC(=O)c1cccc(N(C)C2=NC(N)=NC3(CCCCC3)N2)c1`, the inhibition in data set [1] was found to be 50.4%.

On to `NC1=NC2(CCCCC2)NC(Nc2cccc(C(=O)O)c2)=N1`, for which the inhibition in data set [1] turned out to be 4.4%.

Take `Cc1ccc(NC2=NC(N)=NC3(CCCCC3)N2)cc1`: in data set [1], the inhibition was 50.2%.

Regarding `CN(C)c1ccc(NC2=NC(N)=NC3(CCCCC3)N2)cc1`, the inhibition in data set [1] was determined as 17.6%.

For `CCOC(=O)c1cccc(NC2=NC(N(C)C)=NC3(CCCCC3)N2)c1`, the inhibitory constant (Ki) in [2] was 3830 nM; in [3], 38.5 nM; in [4], above 10000 nM; in data set [5], 1540 nM; in [6] it was 595 nM; in [7], 9650 nM. Besides, the inhibition constant (Ki) in data set [8] was 516 nM; in [9], 1200 nM; in [10], above 10000 nM; in data set [11], 116 nM; in [12], 4780 nM. Moreover, the inhibition in [1] came to 91.8%.

Consider `CCNC(=O)c1cccc(NC2=NC(N)=NC3(CCCCC3)N2)c1`, for which the Ki in [2] is above 10000 nM; in [3] it was 27.5 nM; in data set [4] it was above 10000 nM; in data set [5], 1310 nM; in [6], 994 nM; in [7] it was above 10000 nM. The inhibitory constant (Ki) in data set [8] is 427 nM; in [9], 1900 nM; in data set [10] it was above 10000 nM; in [11] it was 6760 nM; in data set [12], 5910 nM. Further, the inhibition in data set [1] turned out to be 95.5%.

On to `NC1=NC2(CCCCC2)NC(Nc2cccc(Br)c2)=N1`, for which the Activity result with Rattus norvegicus [13] is reported as “Non-toxic”. Besides, the Ki was 2900 nM in [2]; 6.2 nM in data set [3]; above 10000 nM in [4]; 211 nM in [5]; 227 nM in [6]; above 10000 nM in data set [7]. Further, the inhibitory constant (Ki) in [8] was 401 nM; in data set [9], 156 nM; in data set [10], above 10000 nM; in data set [11], 320 nM; in [12], 3030 nM. Also, the inhibition in vivo at 30 mg/kg in the data set with Rattus norvegicus [14] amounted to 63%; with Rattus norvegicus [15], 68%. The inhibition in [1] was 97.4%. Also, the IC50 in data set [16] was above 1000 nM.

For the compound `CCN(CC)C(=O)c1cccc(NC2=NC(N)=NC3(CCCCC3)N2)c1`, the inhibition in data set [1] was 40.7%.

In the case of `COc1ccccc1NC1=NC(N)=NC2(CCCCC2)N1`, in data set [1], the inhibition was determined as 20.7%.

As to `CCOC(=O)c1cccc(NC2=NC(N)=NC3(CCCCC3)N2)c1`, the Ki in [2] is 8590 nM; in [3], 7.2 nM; in data set [4] it was above 10000 nM; in data set [5], 174 nM; in [6] it was 457 nM; in data set [7], above 10000 nM. Besides, the Ki is 472 nM in [8]; 851 nM in [9]; above 10000 nM in data set [10]; 714 nM in [11]; 3590 nM in data set [12]. In data set [1], the inhibition amounted to 107%.

As for `NC1=NC2(CCCCC2)NC(Nc2cccc(C(=O)C3CC3)c2)=N1`, the inhibition in [1] is 4%.

For the compound `NC1=NC2(CCCCC2)NC(Nc2ccc(Cl)cc2)=N1`, the inhibition in data set [1] worked out at 57.1%.

Take `COc1cccc(NC2=NC(N)=NC3(CCCCC3)N2)c1`: the inhibition in data set [1] is 84.6%.
